Source: ChEMBL document CHEMBL1157855, “Synthesis and biological activity of n-butylphthalide derivatives” (Eur J Med Chem, 2010)

Assays:
[1] = Toxicity in ip dosed mouse; assay type: organism-based; conditions: in vivo
In short: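 Acute toxicity test in mice with test article given by intraperitoneal injection; read-out was the LD50 (mg/kg).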

[2] = system: Aorta; assay: Vasorelaxant activity in rat thoracic aorta assessed as inhibition of norepinephrine-induced contractions Ca2+-free medium; assay type: functional, tissue-based
[3] = system: Aorta; assay: Vasorelaxant activity in rat thoracic aorta assessed as relaxation of resting tension

CCCCC1OC(=O)c2cc(F)ccc21 (stereo not given)
LD50 [1]: 593 mg/kg | IC50 [2]: 132 µM | inhibition [2]: Dose-dependent effect

CCCCC1OC(=O)c2ccc(Br)cc21 (stereo not given)
Activity [3]: Dose-dependent effect

CCCCC1OC(=O)c2ccc(Cl)cc21 (stereo not given)
Activity [3]: Dose-dependent effect

CCCCC1OC(=O)c2ccccc21 (stereo not drawn) [RAC-3-N-BUTYLPHTHALIDE]
LD50 [1]: 751 mg/kg | IC50 [2]: 130 µM

CCCCC1OC(=O)c2cc(Br)ccc21 (stereo not given)
LD50 [1]: > 1000 mg/kg | IC50 [2]: 107 µM | inhibition [2]: Dose-dependent effect
